# Screening results: PubChem BioAssay, several laboratories
# GC-B act: GC-B (human) receptor activation; actives 0.11% (n = 370,000); HEK293-GC-B cells, CNP EC30, cGMP TR-FRET; 0% at EC30 CNP, 100% saturating CNP; activation, % at 10 µM; P20594;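 active = activation at 10 µM reaching about 35% in either raw or pattern-adjusted values, limit read from the data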
# TbMetRS inhib: blocks T. brucei methionyl-tRNA synthetase activity. purified T. brucei MetRS, ATP depletion, Kinase-Glo luminescence. inhibition, % at 11.9 µM. actives 0.4% (n = 360,000). AID 624268;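 active = inhibition above a per-plate cutoff of the control wells' mean inhibition plus 3 SD, cut at about 5.5% in these data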;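 also: 0% = DMSO wells median and 100% = median of wells with control inhibitor compound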
#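 assay system = parasite MetRS enzyme | timing = 15 min preincubation, 2 h reaction, all 25 °C | evaluation = percent inhibition relative to median high and low control wells | medium = HEPES buffer containing pyrophosphatase, BSA, spermine, DTT | compound = single dose, 11.9 µM final nominal, 0.9% final DMSO | detection = Kinase-Glo luminescence, ATP depletion format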
# GC-A act: GC-A (human) enzyme activation; HEK293 GC-A cells, cGMP TR-FRET, EC30 ANP; 0% at EC30 ANP, 100% saturating ANP; activation, % at 10 µM; P16066; actives 0.14% (n = 370,000); in the data active = activation above about 40%
# Target sequence (P16066 whole entry, looked up): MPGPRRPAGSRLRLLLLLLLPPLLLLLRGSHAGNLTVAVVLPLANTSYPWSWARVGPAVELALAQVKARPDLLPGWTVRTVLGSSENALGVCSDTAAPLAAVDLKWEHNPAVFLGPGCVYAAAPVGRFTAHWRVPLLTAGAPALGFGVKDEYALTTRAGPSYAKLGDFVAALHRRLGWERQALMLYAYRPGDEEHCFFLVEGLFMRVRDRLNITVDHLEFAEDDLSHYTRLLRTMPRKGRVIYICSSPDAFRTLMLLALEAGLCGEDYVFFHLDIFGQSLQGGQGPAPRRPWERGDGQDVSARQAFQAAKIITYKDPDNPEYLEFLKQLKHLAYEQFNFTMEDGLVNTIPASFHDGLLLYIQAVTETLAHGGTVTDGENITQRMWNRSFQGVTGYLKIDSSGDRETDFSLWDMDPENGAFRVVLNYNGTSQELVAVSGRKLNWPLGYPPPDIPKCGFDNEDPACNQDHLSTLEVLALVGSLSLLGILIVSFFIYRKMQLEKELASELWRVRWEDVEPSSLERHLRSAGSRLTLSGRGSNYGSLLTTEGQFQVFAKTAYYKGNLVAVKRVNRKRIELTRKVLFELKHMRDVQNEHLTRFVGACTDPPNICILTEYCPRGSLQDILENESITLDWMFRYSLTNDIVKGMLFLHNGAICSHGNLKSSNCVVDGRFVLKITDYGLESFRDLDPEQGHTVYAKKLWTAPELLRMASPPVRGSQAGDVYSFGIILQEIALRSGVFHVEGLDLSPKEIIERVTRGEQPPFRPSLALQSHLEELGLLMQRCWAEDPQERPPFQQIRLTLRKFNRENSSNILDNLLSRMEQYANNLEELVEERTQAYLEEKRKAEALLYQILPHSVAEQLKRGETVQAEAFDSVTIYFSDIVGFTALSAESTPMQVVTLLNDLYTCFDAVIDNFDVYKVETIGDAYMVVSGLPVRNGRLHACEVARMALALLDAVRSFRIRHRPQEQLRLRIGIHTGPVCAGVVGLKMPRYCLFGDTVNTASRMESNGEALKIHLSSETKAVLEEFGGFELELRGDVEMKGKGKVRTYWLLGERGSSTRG
# A1 inh: inhibitors of the anti-apoptotic protein A1, read as caspase activation | actives 0.066% (n = 330,000) | caspase activation, % (test concentration not listed) | AID 2462 | MEF A1-2A-BIM cells, Caspase-Glo 3/7 luminescence, 3 h; percent of clofoctol response, vehicle zero;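 active = over half of replicate activation scores above 10%, or exactly half above 10 with the replicate mean above 10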
# MT1-MMP act inh: blocks activation of human MT1-MMP; P50281; HT1080 RFP-PRO-GFP cells, GFP/RFP ratio fluorescence, overnight; percent of plate control window, DMSO zero; GFP/RFP ratio change, % at 20 µM; actives 0.061% (n = 360,000); AID 651647;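 active = GFP/RFP ratio change of at least 30% with cell ATP level not reduced by more than half and red fluorescence within 50% of control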
#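 Assay system – RFP-PRO-GFP reporter HT1080 cells · Compound dosing – single dose of 20 µM compound, 1% DMSO final · Incubation – overnight compound exposure at 37 °C · Measure – GFP/RFP fluorescence ratio · Benchmarks – DMSO wells and RFP-L50D-GFP cells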
# SKN-1 block: C. elegans SKN-1 inhibition | C. elegans VP596 Pgst-4::GFP/RFP ratio, acrylamide-induced, 24 h | inhibition, % at 21.8 µM | actives 0.49% (n = 360,000) | AID 624304;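 active = interference check ratio from 0.5 to 1.5 plus GFP to RFP signal ratio inhibition reaching or exceeding a fixed threshold, cut at about 30% in these data, passing the limit was not always enough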
# TbMetRS confirm: Trypanosoma brucei MetRS inhibition confirmed; actives 93% (n = 1,400); inhibition, % at 11.9 µM; shares compounds with TbMetRS inhib; T. brucei MetRS enzyme, luminescence (ATP depletion); in the data active = inhibition above about 7%
# Jurkat tox: counter-screen for T. brucei MetRS inhibitors: Jurkat cell cytotoxicity; actives 12% (n = 1,400); inhibition, % at 8.3 µM; shares compounds with TbMetRS inhib; Jurkat cells viability, ATP luminescence; in the data active = inhibition above about 15%;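 also: 0% = vehicle and 100% = reference inhibitor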
# TbMetRS FP orth: orthogonal test for Trypanosoma brucei MetRS inhibitors; inhibition, % at 11.9 µM; AID 651607; purified T. brucei MetRS, fluorescence polarization; actives 44% (n = 1,400); shares compounds with TbMetRS inhib; in the data active = inhibition above about 17%;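 also: 0% = vehicle wells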
# * hit, by the source's call; . = not tested or not shown. Sampled rows, rich in hits. Any-hit rate of the full collection: about 1.1%.
SMILES,GC-B act,TbMetRS inhib,GC-A act,A1 inh,MT1-MMP act inh,SKN-1 block,TbMetRS confirm,Jurkat tox,TbMetRS FP orth
COc1ccc(C2Nc3cccc4cccc(c34)N2)cc1Br,2,0,1,-1,-3,21,.,.,.
CC(=O)c1cc(-c2cc(C(=O)O)cc([N+](=O)[O-])c2)c(=O)n2c1CCC2,-2,.,-3,.,.,.,.,.,.
O=C(NCc1ccco1)c1cccc(Nc2nc3ccc(Br)cc3[nH]2)c1,8,10*,1,0,2,12,40*,8,32*
CC(=O)c1cc(-c2ccccc2)n(CC(=O)NCc2ccccc2)c1C,-5,.,-1,.,.,.,.,.,.
O=C(Nc1ccc2ccccc2c1)NC1CCCCN(Cc2ccc(Cl)cc2)C1=O (stereo not drawn),5,.,5,.,.,.,.,.,.
O=C1CCC[C@H]2Cc3nc4cccc(Cl)c4cc3C[C@]23CCCN13,-14,.,-2,.,.,.,.,.,.
C[C@H]1COc2cccc(N3CCCC3)c2S(=O)(=O)N1C,1,.,4,.,.,.,.,.,.
Cc1sc(-c2ccccn2)nc1OC(=O)c1ccc(Cl)c(Cl)c1,0,14*,-3,0,3,5,3,2,0
CCN1CCCC1Cn1cnc2c([nH]c3ccc(Cl)cc32)c1=O (stereo not drawn),-6,10*,4,2,-1,-8,14*,0,14
COCCNC(=O)CSc1ccc(-c2nc3ccccc3[nH]2)cn1,-6,11*,-1,-2,8,16,19*,2,0
Cc1[nH]c2ccccc2c1C(=O)C(=O)N1CCN(c2cccc(Cl)c2)CC1,-7,7.1*,-12,-1,1,-12,15*,-2,3
COc1ccc(/C=C(/C#N)c2cccnc2)cc1OC,-10,16*,-2,0,3,0,21*,-5,15
CCCCn1c(NS(=O)(=O)c2ccc(C)cc2)c(S(=O)(=O)c2ccccc2)c2nc3ccccc3nc21,8,8.7*,-2,0,3,-1,8.9*,0,6
NS(=O)(=O)c1ccc(NC(=S)NCc2cccc(Cl)c2)cc1,-2,17*,2,0,5,-5,36*,29*,12
O=C(C[C@H]1C(=O)N(Cc2ccccc2)C[C@@H]1c1ccc(Br)cc1)Nc1ccc(Br)cc1,-2,77*,-4,.,-4,0,94*,6,83*
O=C(NCc1cccc(C(F)(F)F)c1)c1c[nH]c(=O)s1,1,1,1,.,-2,9,.,.,.
Cc1ccc2nc(SC(C)C(=O)NCc3ccc4c(c3)OCO4)[nH]c2c1 (stereo not drawn),-2,13*,-7,0,0,6,35*,2,14
O=C(C[C@H]1C(=O)N(Cc2ccccc2)C[C@@H]1Cc1ccccc1)Nc1ccc(Br)cc1,0,10*,-2,.,0,0,30*,7,8
O=C(COc1ccc2ccccc2c1)Nc1nc2ccccc2[nH]1,-11,9.1*,-4,0,-1,-2,12*,2,5
O=C(Nc1ccccc1)Nc1ncc([N+](=O)[O-])s1,10,6.4*,8,.,-7,-3,10*,63*,-3
C#CCCN([C@H](C(=O)OC)C(C)CC)S(=O)(=O)c1ccccc1Br (stereo partly drawn),-10,.,-11,.,.,.,.,.,.
NC(=O)[C@@H]1CCCNc2c(I)cc([N+](=O)[O-])cc2C(=O)N[C@@H](CO)C(=O)N[C@@H](Cc2ccc(O)cc2)C(=O)N1,5,7.4*,1,1,2,23,21*,8,5
O=[N+]([O-])c1ccc(N/N=C/c2c[nH]c3ccccc23)cc1,-20,7.5*,-13,0,-106,8,12*,21*,55*
CC(C)c1cc(C(C)C)c(S(=O)(=O)N2CCC(C(=O)NCC3COCCO3)CC2)c(C(C)C)c1 (stereo not drawn),-8,.,0,.,.,.,.,.,.
Cc1[nH]c2ccccc2c1C(=O)C(=O)N1CCN(C(=O)c2ccco2)CC1,5,6.4*,-7,0,-5,11,11*,9,2
SMILES,GC-B act,TbMetRS inhib,GC-A act,A1 inh,MT1-MMP act inh,SKN-1 block,TbMetRS confirm,Jurkat tox,TbMetRS FP orth
Brc1ccc(-c2ccc(/C=N/Nc3nc4ccccc4[nH]3)o2)cc1,1,11*,3,-1,8,2,7.9*,12,20*
O=C(NCc1cccc(Cl)c1)c1cccc(S(=O)(=O)N2CCCCC2)c1,0,5,2,0,3,-9,.,.,.
CN1C2=NC(c3ccc4ccccc4c3)CC(=O)N2/C(=C\c2ccccc2)C1c1ccccc1C(F)(F)F (stereo not drawn),-19,.,-14,.,.,.,.,.,.
Cc1ccc2[nH]c3c(N4CCc5ccccc5C4)ncnc3c2c1,14,12*,15,0,8,-7,5,47*,9
O=C(CSc1ncnc2sc3c(c12)CCCC3)Nc1ccc(Oc2ccccc2)cc1,4,.,-1,.,.,.,.,.,.
O=C(NNC(=O)c1ccccc1Cl)c1ccc(-n2cncn2)c([N+](=O)[O-])c1,-4,7.8*,3,0,6,1,33*,5,12
O=c1c2ccccc2c(-c2ccccc2)nn1-c1cc(Cl)ccc1[N+](=O)[O-],2,-1,12,0,-4,17,.,.,.
COC(=O)[C@]12C[C@H](CC(=O)NCc3ccccc3)C(=O)N(Cc3ccco3)C1=C[C@H](C1CCCC1)O[C@@H]2C,-9,.,-12,.,.,.,.,.,.
c1ccc(CSc2nnc(-c3ccco3)o2)cc1,-3,0,0,0,1,10,.,.,.
Cc1cccc(CCN=C(N)NS(=O)(=O)c2ccccc2)c1,5,6.2*,-3,1,4,9,14*,6,5
COc1ccc(C=Nn2c(-c3n[nH]c4c3CCC4)n[nH]c2=S)cc1OCc1ccccc1,6,.,2,.,.,.,.,.,.
CC(=O)c1cccc(NC(=O)C(C)OC(=O)CNC(=O)c2ccc(C)s2)c1 (stereo not drawn),1,14*,3,1,-1,1,29*,1,11
